Measurements reported in ChEMBL document CHEMBL2380254, “Optimization of tocotrienols as antiproliferative and antimigratory leads” (Eur J Med Chem, 2013).

Experiments:
CCRF-CEM = assay: Growth inhibition of human CCRF-CEM cells after 48 hrs by sulforhodamine B assay; type: functional
Method in brief: (§1)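 NCI-60 screen: cells in RPMI 1640 with 5% FBS and 2 mM glutamine, 5000–40,000 cells/well, preincubated 24 h. Five concentrations (10-fold dilutions; 100 to 0.001 µM) applied for 48 h at 37 °C. TCA fixation, SRB stain, absorbance at 515 nm. Time-zero plates included; GI50 where 100×(T−T0)/(C−T0)=50.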

DU-145 = assay: Growth inhibition of human DU145 cells assessed as cell growth at 10 uM after 48 hrs by sulforhodamine B assay; type: functional; details: DU-145, 48 h, read-out: Activity
Method in brief: (§2)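 NCI-60 single-dose screen at 10 µM: cells in RPMI 1640 with 5% FBS, preincubated 24 h, then exposed 48 h at 37 °C. TCA fixation (16% final for suspension cells), SRB staining, absorbance 515 nm. Percent growth relative to time-zero and untreated control plates; negative values indicate cell kill.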

[1] = Growth inhibition of human Hs 578T cells after 48 hrs by sulforhodamine B assay; type: functional; method in brief: as §1
HT-29 = assay: Growth inhibition of human HT-29 cells after 48 hrs by sulforhodamine B assay; type: functional; details: HT-29, 48 h; method in brief: as §1
COLO 205 = assay: Growth inhibition of human COLO205 cells after 48 hrs by sulforhodamine B assay; type: functional; details: COLO 205, 48 h; method in brief: as §1
HOP-92 = assay: Growth inhibition of human HOP92 cells after 48 hrs by sulforhodamine B assay; type: functional; details: HOP-92, 48 h; method in brief: as §1
CAKI-1 = assay: Growth inhibition of human CAKI-1 cells assessed as cell growth at 10 uM after 48 hrs by sulforhodamine B assay; type: functional; details: CAKI-1, 48 h, read-out: Activity; method in brief: as §2
OVCAR-4 = assay: Growth inhibition of human OVCAR4 cells assessed as cell growth at 10 uM after 48 hrs by sulforhodamine B assay; type: functional; details: OVCAR-4, 48 h, read-out: Activity
Method in brief: (§3)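 Single-dose NCI-60 screen: adherent cells in RPMI 1640 with 5% FBS were exposed to 10 µM for 48 h at 37 °C after a 24 h preincubation. They were fixed in situ with cold TCA (10% final), stained with 0.4% SRB in 1% acetic acid, solubilized in 10 mM Tris base, and read at 515 nm. Percent growth was taken relative to time-zero and control plates.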

SF-268 = assay: Growth inhibition of human SF268 cells after 48 hrs by sulforhodamine B assay; type: functional; details: SF-268, 48 h
Method in brief: (§4)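 NCI-60 panel cells grown in RPMI 1640 with 5% FBS and 2 mM L-glutamine, seeded at 5000–40,000 cells/well and preincubated 24 h. Five 10-fold dilutions (0.001–100 µM) from DMSO stocks were added for 48 h at 37 °C. Adherent cells were fixed with cold TCA (10% final) for 60 min at 4 °C, stained with 0.4% SRB, and read at 515 nm. GI50 was set where 100×(T−T0)/(C−T0)=50.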

RXF 393 = assay: Growth inhibition of human RXF393 cells assessed as cell growth at 10 uM after 48 hrs by sulforhodamine B assay; type: functional; details: RXF 393, 48 h, read-out: Activity; method in brief: as §3
U-251 = assay: Growth inhibition of human U251 cells assessed as cell growth at 10 uM after 48 hrs by sulforhodamine B assay; type: functional; details: U-251, 48 h, read-out: Activity
Method in brief: (§5)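 Single-dose NCI-60 test at 10 µM. Cells were grown in RPMI 1640 with 5% FBS and 2 mM L-glutamine, preincubated 24 h, with T0 plates TCA-fixed. Exposure was 48 h at 37 °C, 5% CO2. Cells were fixed with cold TCA (final 10%, 4 °C, 60 min), stained with SRB and read at 515 nm. Percent growth was taken relative to T0 and untreated control; negative values denote cell kill.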

HCT-116 [2] = assay: Growth inhibition of human HCT116 cells assessed as cell growth at 10 uM after 48 hrs by sulforhodamine B assay; type: functional; details: HCT-116, 48 h, read-out: Activity; method in brief: as §2
HCT-116 [3] = assay: Growth inhibition of human HCT116 cells after 48 hrs by sulforhodamine B assay; type: functional; details: HCT-116, 48 h; method in brief: as §1
SF-295 = assay: Growth inhibition of human SF295 cells after 48 hrs by sulforhodamine B assay; type: functional; details: SF-295, 48 h; method in brief: as §4
OVCAR-8 = assay: Growth inhibition of human OVCAR8 cells assessed as cell growth at 10 uM after 48 hrs by sulforhodamine B assay; type: functional; details: OVCAR-8, 48 h, read-out: Activity; method in brief: as §3
MOLT-4 = assay: Growth inhibition of human MOLT4 cells after 48 hrs by sulforhodamine B assay; type: functional; details: MOLT-4, 48 h
Method in brief: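 NCI-60 suspension lines in RPMI 1640 with 5% FBS and 2 mM L-glutamine, preincubated 24 h. A five-concentration 10-fold series (0.001–100 µM) was given for 48 h at 37 °C. Settled cells were fixed with 80% TCA (16% final), stained with SRB, and read at 515 nm. GI50 was taken where 100×(T−T0)/(C−T0)=50, with T0 plates fixed at drug addition.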

T47D = assay: Growth inhibition of human T47D cells assessed as cell growth at 10 uM after 48 hrs by sulforhodamine B assay; type: functional; details: read-out: Activity; method in brief: as §5
SK-MEL-2 = assay: Growth inhibition of human SK-MEL-2 cells after 48 hrs by sulforhodamine B assay; type: functional; details: SK-MEL-2, 48 h; method in brief: as §4
SW-620 = assay: Growth inhibition of human SW620 cells assessed as cell growth at 10 uM after 48 hrs by sulforhodamine B assay; type: functional; details: SW-620, 48 h, read-out: Activity; method in brief: as §5
MDA-MB-231 = assay: Growth inhibition of human MDA-MB-231 cells assessed as cell growth at 10 uM after 48 hrs by sulforhodamine B assay; type: functional; details: MDA-MB-231, 48 h, read-out: Activity; method in brief: as §3
SK-OV-3 = assay: Growth inhibition of human SKOV3 cells after 48 hrs by sulforhodamine B assay; type: functional; details: SK-OV-3, 48 h
Method in brief: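 NCI-60 five-dose screen. Cells were grown in RPMI 1640 with 5% FBS and 2 mM L-glutamine, plated at 5000–40,000 cells/well and incubated 24 h before dosing, with T0 plates TCA-fixed. DMSO stocks were diluted to doses of […] and exposed 48 h at 37 °C, 5% CO2. Cells were fixed with cold TCA (final 10%, 60 min, 4 °C), stained with 0.4% SRB in 1% acetic acid for 10 min, solubilized in 10 mM trizma base and read at 515 nm. GI50 is where 100×(T−T0)/(C−T0)=50.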

[4] = Growth inhibition of human NCI-ADR-RES cells after 48 hrs by sulforhodamine B assay; type: functional; method in brief: as §4
[5] = Antiproliferative activity against mouse +SA cells by MTT assay; type: functional, cell-based; details: +SA cell
Method in brief: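 Mouse +SA mammary epithelial cells in serum-free DMEM/F12 with BSA, transferrin, insulin and EGF. Compounds from DMSO stock conjugated to BSA (overnight, 37 °C); 0–40 µM, final DMSO <0.1%. MTT 0.42 mg/mL for 4 h at 37 °C, isopropanol solubilization, OD 570 nm. Cell number from a standard curve; IC50 by non-linear regression.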

With CC(C)=CCC/C(C)=C/CC/C(C)=C/CC[C@]1(C)CCc2c3c(cc(C)c2O1)OCN(CCCO)C3 the GI50 (CCRF-CEM) was 2590 nM, the growth at 10 µM (DU-145) was -13.6% and the GI50 [1] was 2030 nM. It also gave a GI50 (HT-29) of 1780 nM, a GI50 (COLO 205) of 1980 nM and a GI50 (HOP-92) of 1460 nM. The growth at 10 µM (CAKI-1) was 60.4%, the growth at 10 µM (OVCAR-4) was -46.5% and the GI50 (SF-268) was 2040 nM. The growth at 10 µM (RXF 393) was -90.5%, the growth at 10 µM (U-251) was -83.4% and the growth at 10 µM (HCT-116 [2]) was -85.4%. For the same molecule, the GI50 (HCT-116 [3]) was 1790 nM, the GI50 (SF-295) was 1760 nM and the growth at 10 µM (OVCAR-8) was -77.7%. It also gave a GI50 (MOLT-4) of 1920 nM, a growth at 10 µM (T47D) of -22.1% and a GI50 (SK-MEL-2) of 2270 nM. For the same molecule, the growth at 10 µM (SW-620) was -92.1%, the growth at 10 µM (MDA-MB-231) was 10.6% and the GI50 (SK-OV-3) was 1980 nM. It also gave a GI50 [4] of 1960 nM and an IC50 [5] of 1800 nM.
